# From ChEMBL document CHEMBL2331331 (J Med Chem, 2013)
# Activity calls are given as the source filed them. No cut-off for these calls is given here.
# How the values were obtained:
# [1] = AUC (0 to 24 hrs) in Sprague-Dawley rat at 10 mg/kg/day, po; format: ADME, organism-based; design: dose 10 mg/kg/day, time < 24 hr, route oral; conditions: plasma
# [2] = Apparent half life in Sprague-Dawley rat at 10 mg/kg/day, po; format: ADME, organism-based; design: route oral; conditions: in vivo, read-out: t1/2(app) (converted)
# [3] = Cmax in Sprague-Dawley rat at 10 mg/kg/day, po measured within 7 hrs; format: ADME, organism-based; design: dose 10 mg/kg/day, route oral; conditions: in vivo
# MV4-11 [4] = assay: Induction of apoptosis in FLT3-ITD-positive human MV4-11 cells xenografted in NOD-SCID mouse assessed as increase in apoptotic cells at 10 mg/kg/day, po by TUNEL assay; format: functional, organism-based; conditions: TDE = time-dependent effect
# In short: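 Mice (NOD-SCID) bearing sc MV4-11 tumors given 10 mg/kg/d by oral gavage. Tumors removed after 2–4 days and formalin-fixed. Sections immunostained for Ki67 (proliferation) or p-STAT5, or TUNEL-stained (apoptosis). Imaged by light microscopy and compared with vehicle group.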
# MV4-11 [5] = assay: Antitumor activity against FLT3-ITD-positive human MV4-11 cells xenografted in NOD-SCID mouse assessed as tumor regression at 10 mg/kg/day, po administered 18 days measured every 3 days for 18 days; format: functional, organism-based
# In short: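 NOD-SCID mice (5–6 weeks) implanted sc with 1 × 10⁸/mL MV4-11 cells (100 μL) in serum-free medium. Grouped at 300–500 mm³, six per group, then dosed orally once daily for 18 days. Vehicle was 12.5% castor oil, 12.5% ethanol, 75% water. Tumor volume = long × short²/2, measured every 3 d.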
# [6] = target: T1, Receptor-type tyrosine-protein kinase FLT3 (Homo sapiens, UniProt P36888); assay: Inhibition of FLT3 in human MV4-11 cells assessed as inhibition of Erk1/2 phosphorylation after 20 hrs by Western blotting analysis; format: cell-based
# T1 sequence (P36888 whole entry): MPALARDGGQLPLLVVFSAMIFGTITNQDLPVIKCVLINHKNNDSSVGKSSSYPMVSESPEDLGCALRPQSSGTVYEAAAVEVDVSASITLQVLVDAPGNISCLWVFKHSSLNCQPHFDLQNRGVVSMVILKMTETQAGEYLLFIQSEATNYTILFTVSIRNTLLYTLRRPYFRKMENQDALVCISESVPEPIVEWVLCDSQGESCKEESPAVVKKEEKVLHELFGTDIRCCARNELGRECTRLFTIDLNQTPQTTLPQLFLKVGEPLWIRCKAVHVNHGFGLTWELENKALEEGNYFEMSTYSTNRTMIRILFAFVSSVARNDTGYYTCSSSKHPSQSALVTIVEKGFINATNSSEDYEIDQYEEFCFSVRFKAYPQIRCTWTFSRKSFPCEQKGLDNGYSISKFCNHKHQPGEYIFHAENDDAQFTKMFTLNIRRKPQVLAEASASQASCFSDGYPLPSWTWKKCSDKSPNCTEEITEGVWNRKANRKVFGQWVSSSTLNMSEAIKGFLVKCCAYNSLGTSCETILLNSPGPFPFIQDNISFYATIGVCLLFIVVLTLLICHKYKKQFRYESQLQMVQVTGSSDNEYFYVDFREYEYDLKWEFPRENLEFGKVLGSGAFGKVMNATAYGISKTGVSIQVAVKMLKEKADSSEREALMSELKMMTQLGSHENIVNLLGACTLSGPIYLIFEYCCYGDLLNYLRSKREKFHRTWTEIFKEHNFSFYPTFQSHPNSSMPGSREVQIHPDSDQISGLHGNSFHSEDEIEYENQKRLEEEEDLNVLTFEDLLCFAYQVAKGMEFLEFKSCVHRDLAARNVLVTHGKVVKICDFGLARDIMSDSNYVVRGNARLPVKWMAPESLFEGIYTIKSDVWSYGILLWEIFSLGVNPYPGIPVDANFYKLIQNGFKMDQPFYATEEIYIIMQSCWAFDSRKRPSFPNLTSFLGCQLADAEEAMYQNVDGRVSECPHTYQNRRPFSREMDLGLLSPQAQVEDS
# [7] = target: T1, Receptor-type tyrosine-protein kinase FLT3; assay: Inhibition of FLT3 phosphorylation in human MV4-11 cells after 20 hrs by Western blotting analysis; format: cell-based
# MV4-11 [8] = assay: Induction of apoptosis in human MV4-11 cells assessed as early apoptotic cells at 0.1 uM after 24 hrs by annexin V-FITC/propidium iodide staining-based FACS flow cytometric analysis (reference value: 1.61%); format: functional
# MV4-11 [9] = assay: Induction of apoptosis in human MV4-11 cells assessed as early apoptotic cells at 0.003 uM after 24 hrs by annexin V-FITC/propidium iodide staining-based FACS flow cytometric analysis (reference value: 1.61%); format: functional
# MV4-11 [10] = assay: Induction of apoptosis in human MV4-11 cells assessed as early apoptotic cells at 0.001 uM after 24 hrs by annexin V-FITC/propidium iodide staining-based FACS flow cytometric analysis (reference value: 1.61%); format: functional
# MV4-11 [11] = assay: Induction of apoptosis in human MV4-11 cells assessed as late apoptotic cells at 0.1 uM after 24 hrs by annexin V-FITC/propidium iodide staining-based FACS flow cytometric analysis (reference value: 4.28%); format: functional
# MV4-11 [12] = assay: Induction of apoptosis in human MV4-11 cells assessed as late apoptotic cells at 0.01 uM after 24 hrs by annexin V-FITC/propidium iodide staining-based FACS flow cytometric analysis (reference value: 4.28%); format: functional
# SMMC-7721 = assay: Cytotoxicity against human SMMC7721 cells assessed as growth inhibition after 72 hrs by MTT assay; conditions: SMMC-7721, 72 h
# TT = assay: Cytotoxicity against human TT cells assessed as growth inhibition after 72 hrs by MTT assay
# MCF7 = assay: Cytotoxicity against human MCF7 cells assessed as growth inhibition after 72 hrs by MTT assay; conditions: MCF7, 72 h
# Jurkat = assay: Cytotoxicity against human Jurkat cells assessed as growth inhibition after 72 hrs by MTT assay
# [13] = Inhibition of ERK (unknown origin); design: species or system Homo sapiens
# [14] = target: Mitogen-activated protein kinase kinase kinase 9 (Homo sapiens, UniProt P80192); assay: Inhibition of MLK1 (unknown origin)
# [15] = target: Insulin-like growth factor 1 receptor (Homo sapiens, UniProt P08069); assay: Inhibition of IGF1R (unknown origin)
# Sequence of Insulin-like growth factor 1 receptor (P08069 31-736 limits assumed): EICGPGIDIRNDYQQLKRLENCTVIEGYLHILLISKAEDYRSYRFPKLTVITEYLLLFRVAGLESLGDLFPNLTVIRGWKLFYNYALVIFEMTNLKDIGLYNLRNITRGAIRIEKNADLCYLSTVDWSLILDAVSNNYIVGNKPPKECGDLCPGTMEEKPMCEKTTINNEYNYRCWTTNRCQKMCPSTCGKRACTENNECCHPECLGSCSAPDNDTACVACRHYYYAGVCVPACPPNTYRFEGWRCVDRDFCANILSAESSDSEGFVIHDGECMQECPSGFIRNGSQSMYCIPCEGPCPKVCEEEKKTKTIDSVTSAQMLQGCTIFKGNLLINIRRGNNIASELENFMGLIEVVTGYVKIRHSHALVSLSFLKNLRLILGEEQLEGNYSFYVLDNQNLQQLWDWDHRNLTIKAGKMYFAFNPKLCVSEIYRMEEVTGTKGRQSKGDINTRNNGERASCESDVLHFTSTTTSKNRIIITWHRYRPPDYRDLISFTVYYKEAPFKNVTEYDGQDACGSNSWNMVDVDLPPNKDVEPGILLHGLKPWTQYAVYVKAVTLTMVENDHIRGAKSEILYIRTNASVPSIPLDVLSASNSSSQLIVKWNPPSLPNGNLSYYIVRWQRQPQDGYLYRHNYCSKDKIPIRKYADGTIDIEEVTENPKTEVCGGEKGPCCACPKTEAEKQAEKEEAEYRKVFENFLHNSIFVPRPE
# Sequence of Insulin-like growth factor 1 receptor (P08069 741-1367 limits assumed): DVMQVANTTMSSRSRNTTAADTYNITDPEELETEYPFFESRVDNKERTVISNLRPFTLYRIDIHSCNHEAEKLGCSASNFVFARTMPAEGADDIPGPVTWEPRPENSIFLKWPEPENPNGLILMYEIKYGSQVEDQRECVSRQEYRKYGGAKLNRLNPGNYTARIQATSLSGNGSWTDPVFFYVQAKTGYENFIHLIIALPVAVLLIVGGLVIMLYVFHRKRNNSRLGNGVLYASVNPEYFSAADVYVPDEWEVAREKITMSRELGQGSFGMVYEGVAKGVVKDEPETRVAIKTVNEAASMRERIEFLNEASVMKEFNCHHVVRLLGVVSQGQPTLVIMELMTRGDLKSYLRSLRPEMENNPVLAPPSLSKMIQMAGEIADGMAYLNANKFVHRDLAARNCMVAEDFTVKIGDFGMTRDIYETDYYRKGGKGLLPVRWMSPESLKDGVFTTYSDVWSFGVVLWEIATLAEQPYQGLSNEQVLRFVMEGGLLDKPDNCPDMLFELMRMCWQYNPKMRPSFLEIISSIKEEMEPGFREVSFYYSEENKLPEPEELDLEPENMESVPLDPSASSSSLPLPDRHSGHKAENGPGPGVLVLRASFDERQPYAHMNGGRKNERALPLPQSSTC
# [16] = target: Serine/threonine-protein kinase PLK1 (Homo sapiens, UniProt P53350); assay: Inhibition of PLK1 (unknown origin)
# Aurora kinase A = Aurora kinase A (Homo sapiens, UniProt O14965); assay: Inhibition of aurora-A (unknown origin)
# Sequence of Aurora kinase A (O14965 whole entry): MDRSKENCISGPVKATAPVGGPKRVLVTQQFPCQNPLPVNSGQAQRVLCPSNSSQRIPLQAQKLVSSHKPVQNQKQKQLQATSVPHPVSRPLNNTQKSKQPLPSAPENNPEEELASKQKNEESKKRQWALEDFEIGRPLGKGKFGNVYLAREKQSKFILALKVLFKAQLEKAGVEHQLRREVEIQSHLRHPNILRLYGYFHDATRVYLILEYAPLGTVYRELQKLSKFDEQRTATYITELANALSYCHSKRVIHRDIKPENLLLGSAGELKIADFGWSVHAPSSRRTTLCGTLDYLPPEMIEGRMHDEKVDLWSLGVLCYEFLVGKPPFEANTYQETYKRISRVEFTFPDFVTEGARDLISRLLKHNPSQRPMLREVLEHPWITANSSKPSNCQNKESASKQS
# [17] = target: Tyrosine-protein kinase SYK (Homo sapiens, UniProt P43405); assay: Inhibition of SYK (unknown origin)
# [18] = target: Fibroblast growth factor receptor 2 (Homo sapiens, UniProt P21802); assay: Inhibition of FGFR2 (unknown origin)
# Sequence of Fibroblast growth factor receptor 2 (P21802 whole entry): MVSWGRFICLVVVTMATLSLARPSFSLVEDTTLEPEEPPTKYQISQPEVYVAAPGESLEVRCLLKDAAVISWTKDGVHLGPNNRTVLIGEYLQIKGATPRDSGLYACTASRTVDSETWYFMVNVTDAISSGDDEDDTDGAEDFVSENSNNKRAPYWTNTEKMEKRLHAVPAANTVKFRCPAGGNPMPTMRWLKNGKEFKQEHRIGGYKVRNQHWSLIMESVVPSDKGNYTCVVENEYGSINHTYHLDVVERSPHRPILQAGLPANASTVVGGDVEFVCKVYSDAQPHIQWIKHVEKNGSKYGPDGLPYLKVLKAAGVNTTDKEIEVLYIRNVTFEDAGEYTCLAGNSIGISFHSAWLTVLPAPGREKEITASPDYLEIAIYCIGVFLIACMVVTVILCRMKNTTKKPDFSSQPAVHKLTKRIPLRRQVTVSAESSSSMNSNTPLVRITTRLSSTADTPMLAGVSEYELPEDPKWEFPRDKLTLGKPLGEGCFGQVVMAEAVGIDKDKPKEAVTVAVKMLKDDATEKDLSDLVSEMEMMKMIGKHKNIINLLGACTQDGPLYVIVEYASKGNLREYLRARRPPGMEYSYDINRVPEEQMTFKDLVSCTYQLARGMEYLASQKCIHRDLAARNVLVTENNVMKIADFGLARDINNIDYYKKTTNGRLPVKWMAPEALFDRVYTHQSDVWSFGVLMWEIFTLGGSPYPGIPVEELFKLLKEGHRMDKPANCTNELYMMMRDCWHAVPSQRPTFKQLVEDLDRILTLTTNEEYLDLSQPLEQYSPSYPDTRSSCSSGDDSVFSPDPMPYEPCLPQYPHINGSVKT
# [19] = target: RAF proto-oncogene serine/threonine-protein kinase (Homo sapiens, UniProt P04049); assay: Inhibition of c-RAF (unknown origin)
# Sequence of RAF proto-oncogene serine/threonine-protein kinase (P04049 whole entry): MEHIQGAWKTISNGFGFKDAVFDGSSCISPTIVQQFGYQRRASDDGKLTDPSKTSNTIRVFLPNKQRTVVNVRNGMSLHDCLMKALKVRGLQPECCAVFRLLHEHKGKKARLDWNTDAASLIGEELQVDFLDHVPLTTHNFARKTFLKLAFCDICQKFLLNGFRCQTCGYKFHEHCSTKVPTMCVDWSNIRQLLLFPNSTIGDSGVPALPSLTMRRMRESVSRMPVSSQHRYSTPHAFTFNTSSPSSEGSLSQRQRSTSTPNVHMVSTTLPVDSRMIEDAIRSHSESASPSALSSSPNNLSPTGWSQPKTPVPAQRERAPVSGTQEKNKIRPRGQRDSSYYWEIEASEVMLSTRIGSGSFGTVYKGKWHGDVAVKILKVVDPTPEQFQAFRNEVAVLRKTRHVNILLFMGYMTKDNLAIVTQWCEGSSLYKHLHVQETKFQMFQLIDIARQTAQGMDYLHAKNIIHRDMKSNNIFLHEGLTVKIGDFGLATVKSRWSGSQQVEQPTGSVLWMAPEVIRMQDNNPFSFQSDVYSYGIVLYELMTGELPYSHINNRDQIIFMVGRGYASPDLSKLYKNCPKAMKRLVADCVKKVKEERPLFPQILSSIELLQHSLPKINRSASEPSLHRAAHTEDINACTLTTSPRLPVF
# [20] = target: Receptor-type tyrosine-protein kinase FLT3 (Homo sapiens, UniProt P36888, ITD); assay: Binding affinity to FLT3-ITD mutant (unknown origin)
# [21] = target: Vascular endothelial growth factor receptor 2 (Homo sapiens, UniProt P35968); assay: Inhibition of VEGFR2 (unknown origin)
# Sequence of Vascular endothelial growth factor receptor 2 (P35968 whole entry): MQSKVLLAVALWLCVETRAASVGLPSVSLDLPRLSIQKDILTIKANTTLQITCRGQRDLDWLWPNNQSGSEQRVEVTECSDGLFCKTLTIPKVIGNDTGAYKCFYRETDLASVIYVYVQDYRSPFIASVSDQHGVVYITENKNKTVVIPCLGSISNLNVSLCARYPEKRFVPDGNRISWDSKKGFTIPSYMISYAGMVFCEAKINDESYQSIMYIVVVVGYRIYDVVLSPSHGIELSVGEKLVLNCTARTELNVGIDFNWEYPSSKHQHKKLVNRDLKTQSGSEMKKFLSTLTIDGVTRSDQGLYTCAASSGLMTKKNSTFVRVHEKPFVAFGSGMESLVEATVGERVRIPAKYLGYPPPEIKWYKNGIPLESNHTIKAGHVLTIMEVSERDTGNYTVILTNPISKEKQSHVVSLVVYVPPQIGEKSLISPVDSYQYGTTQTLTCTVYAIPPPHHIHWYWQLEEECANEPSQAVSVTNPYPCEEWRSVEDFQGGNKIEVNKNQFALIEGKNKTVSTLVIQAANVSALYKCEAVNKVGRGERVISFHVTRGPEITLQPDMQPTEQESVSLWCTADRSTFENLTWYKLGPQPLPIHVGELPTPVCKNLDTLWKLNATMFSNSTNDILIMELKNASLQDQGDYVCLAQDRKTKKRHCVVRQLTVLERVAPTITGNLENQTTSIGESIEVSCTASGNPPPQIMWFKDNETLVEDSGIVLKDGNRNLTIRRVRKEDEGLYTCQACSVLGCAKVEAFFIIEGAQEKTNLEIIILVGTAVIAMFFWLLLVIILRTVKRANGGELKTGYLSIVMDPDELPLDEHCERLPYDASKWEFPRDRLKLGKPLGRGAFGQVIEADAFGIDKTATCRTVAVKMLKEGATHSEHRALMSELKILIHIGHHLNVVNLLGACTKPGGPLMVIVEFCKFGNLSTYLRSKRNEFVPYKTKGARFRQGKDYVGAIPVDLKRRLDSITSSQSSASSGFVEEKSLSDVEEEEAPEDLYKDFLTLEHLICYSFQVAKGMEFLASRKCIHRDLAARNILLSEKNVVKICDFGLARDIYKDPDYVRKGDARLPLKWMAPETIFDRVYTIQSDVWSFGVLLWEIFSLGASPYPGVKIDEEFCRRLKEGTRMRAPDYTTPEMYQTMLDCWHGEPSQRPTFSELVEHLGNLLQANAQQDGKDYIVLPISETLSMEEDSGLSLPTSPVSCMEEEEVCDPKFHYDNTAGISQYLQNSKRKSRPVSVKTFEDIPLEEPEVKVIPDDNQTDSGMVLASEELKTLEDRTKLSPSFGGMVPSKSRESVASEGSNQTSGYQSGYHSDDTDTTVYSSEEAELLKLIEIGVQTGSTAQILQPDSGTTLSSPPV
smiles,measurement,setting,value
O=C(Nc1ccc(Oc2ncnc3[nH]ncc23)cc1)Nc1ccc(Cl)c(C(F)(F)F)c1,AUC at 24 h,[1],319 µg·h/mL
same,half-life,[2],12.6 h
same,Cmax,[3],15100 ng/mL
same,Activity,MV4-11 [4],tde
same,Activity,MV4-11 [5],Active
same,IC50,[6],1 nM
same,IC50,[7],3 nM
same,Activity,MV4-11 [8],9.96%
same,Activity,MV4-11 [9],5.16%
same,Activity,MV4-11 [10],4.15%
same,Activity,MV4-11 [11],25.8%
same,Activity,MV4-11 [12],9.64%
same,IC50,SMMC-7721,> 10000 nM
same,IC50,TT,3420 nM
same,IC50,MCF7,> 10000 nM
same,IC50,Jurkat,8720 nM
same,IC50,[13],> 10000 nM
same,IC50,[14],> 10000 nM
same,IC50,[15],> 10000 nM
same,IC50,[16],> 10000 nM
same,IC50,Aurora kinase A,> 10000 nM
same,IC50,[17],> 10000 nM
same,IC50,[18],1810 nM
same,IC50,[19],72 nM
same,Kd,[20],4.3 nM
same,IC50,[21],12 nM
